The subject of test [1] is Staphylococcus aureus. Briefly: Antibacterial activity against methicillin-sensitive Staphylococcus aureus isolate 6 planktonic cells at 5 mg after 24 hrs by disc diffusion test. Set-up: dose or concentration left out as unconfirmed. The conditions noted are these: isolate 6, 24 h, read-out: DIZ. (Agar diffusion results depend on both activity and mobility in agar.)
In test [2] the test system is Staphylococcus aureus. Briefly: Antibacterial activity against methicillin-sensitive Staphylococcus aureus isolate 5 planktonic cells at 5 mg after 24 hrs by disc diffusion test. Set-up: dose or concentration left out as unconfirmed. Conditions: isolate 5, 24 h, read-out: DIZ.
Test [3] concerns Staphylococcus aureus. Briefly: Antibacterial activity against methicillin-sensitive Staphylococcus aureus isolate 2 planktonic cells after 24 hrs by microdilution assay. Format: functional. The conditions noted are these: isolate 2, 24 h. In short, it runs like this: (§1)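 Planktonic cells at 1 × 10^5 CFU/mL were exposed to compound, and A580 was read at 0 h and after 24 h at 37 °C with shaking. Controls were medium plus microbes, with 1% (v/v) DMSO where the solvent was used. Relative cell number was calculated against the control. Results were confirmed by subculture in fresh medium (48 h, 37 °C) and plating. Conjugate concentrations were expressed as parent-antibiotic equivalents.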
A general note: Dilution methods test growth across graded concentrations, often in twofold steps.

Test [4] deals with Staphylococcus aureus. The test can be described thus: Antibiofilm activity against Staphylococcus aureus ATCC 6538 assessed as CFU counts at 400 ug/mL pretreated with HA for 24 hrs followed by organism inoculation measured after 24 hrs (reference value: 8.1 x 10^10CFU). The format is functional.
Test [5] concerns Staphylococcus aureus. Briefly: Antibacterial activity against methicillin-sensitive Staphylococcus aureus isolate 2 planktonic cells at 5 mg after 24 hrs by disc diffusion test. Set-up: dose or concentration left out as unconfirmed. The conditions noted are these: isolate 2, 24 h, read-out: DIZ.
Test [6] has as its system Staphylococcus aureus. The test can be described thus: Antibacterial activity against methicillin-resistant Staphylococcus aureus MR4-CIPS planktonic cells after 24 hrs by microdilution assay. Format: functional. In outline:
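Broth microdilution: 100 µL of 1 × 10^5 CFU/mL inoculum with graded compound concentrations, read at 580 nm before and after 24 h at 37 °C with shaking to prevent biofilm formation. Relative cell number is taken against medium + microbes controls, with 1% DMSO in the ciprofloxacin control. Growth is confirmed by 48 h subculture in fresh medium and by plating. MIC is expressed as parent-antibiotic equivalents.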

In test [7] the test system is Staphylococcus aureus. The test can be described thus: Antibacterial activity against methicillin-resistant Staphylococcus aureus MR4-CIPS planktonic cells at 5 mg after 24 hrs by disc diffusion test. Set-up: dose or concentration left out as unconfirmed. Conditions: read-out: DIZ.
Test [8] has as its system Aggregatibacter actinomycetemcomitans. Briefly: Antibiofilm activity against Aggregatibacter actinomycetemcomitans D7S-1 serotype A at 5 mg after 24 hrs by disc diffusion assay. The format is functional. Conditions: read-out: DIZ.
Test [9] concerns Staphylococcus aureus. The test can be described thus: Antibiofilm activity against Staphylococcus aureus ATCC 6538 assessed as CFU counts at 100 ug/mL pretreated with HA for 24 hrs followed by organism inoculation measured after 24 hrs (reference value: 8.1 x 10^10CFU). The format is functional. In outline: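 HA discs were soaked 24 h at 37 °C in 2 mL compound solution, with DMSO or phosphate-buffer controls, then rinsed 3× with sterile water. Discs were inoculated with 2 mL of 0.5 McFarland S. aureus ATCC 6538 for biofilm formation. Biofilm CFU were counted after 24 h growth.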

Test [10] relates to Staphylococcus aureus. Briefly: Bactericidal activity against Staphylococcus aureus ATCC 6538 biofilm using hydroxyapatite as substrate assessed as reduction in colony forming units after 24 hrs. The format is functional. In short, it runs like this: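 Biofilms were started from a 1 McFarland suspension, allowed to adhere 4 h at 37 °C on HA discs or polystyrene well bottoms, then rinsed. They were exposed 24 h at 37 °C to TSB containing 0.24–125 mg/L compound. Cells were detached in 0.5% saponin by 1 min vortexing, serially diluted and plated on Columbia (S. aureus) or MacConkey (P. aeruginosa) agar, 37 °C, 24 h. Read-out was mean CFU/mm² ± SEM; HA area was measured by X-ray tomography.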

Test [11] has as its system Aggregatibacter actinomycetemcomitans. The test can be described thus: Antibiofilm activity against Aggregatibacter actinomycetemcomitans infected in jawbone peri-implant osteomyelitis Sprague-Dawley rat model assessed as bacterial count in bone per gram at 10 mg/kg, ip administered 3 times per week measured after 1 week post pharmacotherapy relative to control. The format is functional. In outline: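 Rats carried two titanium implants each, preinoculated with A. actinomycetemcomitans D7S-1 biofilm (10^9 CFU), placed bilaterally in palatal bone. One week after surgery, randomized groups received i.p. doses in sterile saline; the negative control was endotoxin-free saline. One week after treatment, 1 cm² peri-implant tissue and bone were homogenized in 0.5% saponin, serially diluted 10-fold and spread-plated on modified TSB (37 °C, 5% CO2, 48 h). Read-out was CFU/g and mean log10 reduction; analysts were blinded.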

Test [12] concerns Staphylococcus aureus. Briefly: Antibacterial activity against methicillin-sensitive Staphylococcus aureus isolate 3 planktonic cells at 5 mg after 24 hrs by disc diffusion test. Set-up: dose or concentration left out as unconfirmed. The conditions noted are these: isolate 3, 24 h, read-out: DIZ.
For test [13], the system named is Staphylococcus aureus. Briefly: microbe, parasite or virus in culture. Also noted: dose or concentration left out as unconfirmed. Conditions: ATCC 6538, 24 h, read-out: DIZ.
The subject of test [14] is Staphylococcus aureus. Briefly: Antibiofilm activity against Staphylococcus aureus ATCC 6538 assessed as CFU counts at 200 ug/mL pretreated with HA for 24 hrs followed by organism inoculation measured after 24 hrs (reference value: 8.1 x 10^10CFU). The format is functional.
Test [15] has as its system Pseudomonas aeruginosa. The test can be described thus: Bactericidal activity against Pseudomonas aeruginosa ATCC 15442 biofilm using hydroxyapatite as substrate assessed as reduction in colony forming units at 8 ug/ml at pH 4.8 to 7.4 after 24 hrs. The format is functional.
In test [16] the test system is Staphylococcus aureus. The test can be described thus: Antibacterial activity against methicillin-sensitive Staphylococcus aureus isolate 6 planktonic cells after 24 hrs by microdilution assay. The format is functional. The conditions noted are these: isolate 6, 24 h. In outline: as §1
Test [17] concerns Staphylococcus aureus. The test can be described thus: Antibacterial activity against methicillin-sensitive Staphylococcus aureus isolate 4 planktonic cells after 24 hrs by microdilution assay. Format: functional. The conditions noted are these: isolate 4, 24 h. In short, it runs like this:
as §1

Test [18] concerns Staphylococcus aureus. The test can be described thus: Antibacterial activity against methicillin-sensitive Staphylococcus aureus isolate 3 planktonic cells after 24 hrs by microdilution assay. Conditions: isolate 3, 24 h. Format: functional. In short, it runs like this:
as §1

Test [19] relates to Staphylococcus aureus. The test can be described thus: Antibacterial activity against methicillin-sensitive Staphylococcus aureus ATCC 6538 planktonic cells after 24 hrs by microdilution assay. The conditions noted are these: ATCC 6538, 24 h. The format is functional. In outline: as §1
Test [20] deals with Staphylococcus aureus. The test can be described thus: Antibacterial activity against methicillin-sensitive Staphylococcus aureus isolate 4 planktonic cells at 5 mg after 24 hrs by disc diffusion test. Also noted: dose or concentration left out as unconfirmed. Conditions: isolate 4, 24 h, read-out: DIZ.
In test [21] the test system is Aggregatibacter actinomycetemcomitans. Briefly: Antibiofilm activity against Aggregatibacter actinomycetemcomitans D7S-1 serotype A after 24 hrs by microdilution assay. The format is functional.
The test system of test [22] is Staphylococcus aureus. The test can be described thus: Antibacterial activity against methicillin-sensitive Staphylococcus aureus isolate 1 planktonic cells at 5 mg after 24 hrs by disc diffusion test. Also noted: dose or concentration left out as unconfirmed. Conditions: isolate 1, 24 h, read-out: DIZ.
Test [23] has as its system Staphylococcus aureus. The test can be described thus: Antibacterial activity against methicillin-sensitive Staphylococcus aureus isolate 1 planktonic cells after 24 hrs by microdilution assay. Conditions: isolate 1, 24 h. The format is functional. In outline:
as §1

Test [24] deals with Staphylococcus aureus. Briefly: Antibacterial activity against methicillin-sensitive Staphylococcus aureus isolate 5 planktonic cells after 24 hrs by microdilution assay. Format: functional. The conditions noted are these: isolate 5, 24 h. In short, it runs like this: as §1
The test system of test [25] is Staphylococcus aureus. Briefly: Bactericidal activity against Staphylococcus aureus ATCC 6538 biofilm using hydroxyapatite as substrate assessed as reduction in colony forming units at 0.24 to 250 ug/ml after 24 hrs. Format: functional.
The test system of test [26] is Staphylococcus aureus. Briefly: Antibiofilm activity against Staphylococcus aureus ATCC 6538 assessed as reduction in bacterial adherence to HA at 0.24 to 7.8 ug/ml pretreated with HA for 24 hrs followed by organism inoculation measured after 24 hrs. Format: functional. In outline:
(§2)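 HA spherules (final 10 mg/mL) in TSB were preincubated 24 h at 37 °C with shaking with compound (final 0.12–250 mg/L), then pelleted and the supernatant discarded. They were inoculated with 1 mL S. aureus at 10^5 CFU/mL. A580 was read at 0 and 24 h (37 °C, shaking) against controls without spherules and spherules without compound; spherules were also plated for CFU.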

In test [27] the test system is Staphylococcus aureus. The test can be described thus: Antibiofilm activity against Staphylococcus aureus ATCC 6538 assessed as reduction in bacterial adherence to HA at 15.6 to 250 ug/ml pretreated with HA for 24 hrs followed by organism inoculation measured after 24 hrs. Format: functional. In outline: as §2

SMILES strings stand for the structures. Values after ≈ are worked out from the molar mass of the structure shown. Active and inactive are the calls of the source. No cut-off for these calls is given here. Bounds are passed on as bounds.

For orientation: MIC means the least concentration at which growth counts as inhibited. In the case of `O=C(O)c1cn(C2CC2)c2cc(N3CCNCC3)c(F)cc2c1=O` [CIPROFLOXACIN], the zone of inhibition in [1], in test [2], in test [5], in test [7], in [12] and in [13] was 25 to 40 mm throughout. Besides, the zone of inhibition in test [20] and in test [22] was 25 to 40 mm throughout. Also, the MIC in [3] amounted to 0.25 µg/mL (≈ 0.754 µM); in [6] it was 1 µg/mL (≈ 3.02 µM); in test [16], 1 µg/mL (≈ 3.02 µM); in test [17] it was 1 µg/mL (≈ 3.02 µM); in test [18], 0.25 µg/mL (≈ 0.754 µM); in test [19] it was 1 µg/mL (≈ 3.02 µM). Also, the MIC in test [23] amounted to 1 µg/mL (≈ 3.02 µM); in test [24], 0.5 µg/mL (≈ 1.51 µM). The result in [4], in test [9] and in test [14] was Active. The zone of inhibition at 5000 µg/disc in [8] is over 40 mm. Moreover, in test [10], the MBIC90 is 8 µg/mL. Further, the Activity in [11] is reported as 90%. In addition, in test [15], the result was inactive. The compound further came in with an MIC90 in test [21] of 2 µg/mL (≈ 6.04 µM).
Regarding `O=C(O)c1cn(C2CC2)c2cc(N3CCN(C(=O)c4ccc(CC(P(=O)(O)O)P(=O)(O)O)cc4)CC3)c(F)cc2c1=O`, the outcome in [25], in test [26] and in test [27] was inactive. In addition, the minimum inhibitory concentration (MIC) in [3] turned out to be 31.2 µg/mL (≈ 50 µM); in [16] it was 15.6 µg/mL (≈ 25 µM); in test [17], 62.5 µg/mL (≈ 100 µM); in test [18] it was 15.6 µg/mL (≈ 25 µM); in test [19], 62.5 µg/mL (≈ 100 µM); in test [23], 31.2 µg/mL (≈ 50 µM). The compound further showed an MIC in [24] of 7.8 µg/mL (≈ 12.5 µM).

The values above are taken from ChEMBL document CHEMBL4014261, “Design, Synthesis, and Antimicrobial Evaluation of a Novel Bone-Targeting Bisphosphonate-Ciprofloxacin Conjugate for the Treatment of Osteomyelitis Biofilms” (J Med Chem, 2017).
